ChEMBL document CHEMBL1938359, “Pyrrolo[1,2-b]pyridazines, pyrrolo[2,1-f]triazin-4(3H)-ones, and related compounds as novel corticotropin-releasing factor 1 (CRF₁) receptor antagonists” (Bioorg Med Chem, 2012)
The source made the active and inactive calls. No cut-off for these calls is given here.

What was measured:
[1] = target: T1, Corticotropin-releasing factor receptor 1 (Homo sapiens, UniProt P34998); test: Antagonist activity at human CRF1 receptor expressed in CHO-K1 cells assessed as CRF-stimulated cAMP accumulation by enzyme immunoassay; type: functional, cell-based; conditions: read-out: EC50 (the source's name)
T1 sequence (P34998 whole entry): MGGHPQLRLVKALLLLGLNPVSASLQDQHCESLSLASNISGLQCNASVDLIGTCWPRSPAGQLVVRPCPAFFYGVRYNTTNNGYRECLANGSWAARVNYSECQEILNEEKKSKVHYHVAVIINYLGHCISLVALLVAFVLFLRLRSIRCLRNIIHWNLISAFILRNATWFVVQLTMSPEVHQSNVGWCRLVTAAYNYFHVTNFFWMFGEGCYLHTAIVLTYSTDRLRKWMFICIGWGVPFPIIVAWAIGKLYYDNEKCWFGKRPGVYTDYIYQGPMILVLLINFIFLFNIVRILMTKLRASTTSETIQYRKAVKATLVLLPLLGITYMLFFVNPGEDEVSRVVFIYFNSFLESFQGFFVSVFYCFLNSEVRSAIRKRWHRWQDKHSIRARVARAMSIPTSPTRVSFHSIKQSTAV
Method in brief: (§1)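 CHO-K1 cells expressing CRF1 were seeded at 1 × 10^4 cells/well and incubated overnight, then washed twice with F-12. They were preincubated 10 min at 37 °C in F-12 containing 1 mmol/l IBMX. Test compound (1–10000 nmol/l) and 10 nmol/l CRF (final concentration not stated) were added, followed by 15 min at 37 °C. Cells were chilled and cAMP measured by enzyme immunoassay after blank subtraction. IC50 was taken from concentration–response curves.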

[2] = target: T1, Corticotropin-releasing factor receptor 1; test: Displacement of [125I]CRF from human CRF1 receptor expressed in CHO-K1 cells after 2 hrs by gamma counter; type: cell-based
Method in brief: (§2)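 Crude membranes came from CRF1-expressing CHO-K1 cells, homogenized in 50 mmol/l Tris–HCl with 10 mmol/l MgCl2, 2 mmol/l EDTA and aprotinin, then spun at 10,000 g. Membranes were incubated 2 h at room temperature with 0.5 nmol/l 125I human/rat CRF (added solution) and test compound (1–10000 nmol/l). Bound ligand was separated by centrifugation and washed with PBS/0.01% Triton X-100, then counted by γ-counter. Nonspecific binding was defined with 1 µmol/l unlabeled CRF. IC50 was taken from concentration–response curves.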

Rattus norvegicus [3] = test: Anxiolytic activity against swin-stress-induced anxiety-like behavior in Sprague-Dawley rat assessed as increase in time spent in open arms at 3 mg/kg, po after 1 hr by plus-maze test; type: functional, organism-based; set-up: dose 3 mg/kg
Method in brief: (§3)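 Male Sprague-Dawley rats (230–280 g) received oral vehicle (0.5% MC) or compound 1 h before testing. They were forced to swim 120 s in 22 ± 2 °C water (25 cm deep) and dried. Each rat was placed at the maze centre facing a closed arm and video-tracked for 5 min. Time in and entries into open arms were scored. Non-stressed controls were included. Data are mean ± S.E., with n=16 per group. Dunnett test versus vehicle.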

Rattus norvegicus [4] = test: Anxiolytic activity against swin-stress-induced anxiety-like behavior in Sprague-Dawley rat assessed as increase in time spent in open arms at 10 mg/kg, po after 1 hr by plus-maze test; type: functional, organism-based; set-up: dose 10 mg/kg; method in brief: as §3
[5] = AUC (infinity) in rat at 1 mg/kg, po; type: ADME, organism-based; set-up: time infinity, dose 1 mg/kg, route oral; conditions: plasma
Method in brief: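 Fasted male rats dosed orally once at 1 mg/kg in saline with 0.5% MC (w/v). Heparinized jugular-vein blood was taken at 1, 2, 4, 6, 8, 24, 48 and 72 h. Plasma was obtained by centrifugation and kept at -70 °C. AUC came from the plasma concentration–time profile.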

[6] = target: T2, Corticotropin-releasing factor receptor 1 (Rattus norvegicus, UniProt P35353); test: Antagonist activity at rat CRF1 receptor expressed in CHO-K1 cells assessed as CRF-stimulated cAMP accumulation by enzyme immunoassay; type: functional, cell-based; method in brief: as §1
T2 sequence (P35353 whole entry): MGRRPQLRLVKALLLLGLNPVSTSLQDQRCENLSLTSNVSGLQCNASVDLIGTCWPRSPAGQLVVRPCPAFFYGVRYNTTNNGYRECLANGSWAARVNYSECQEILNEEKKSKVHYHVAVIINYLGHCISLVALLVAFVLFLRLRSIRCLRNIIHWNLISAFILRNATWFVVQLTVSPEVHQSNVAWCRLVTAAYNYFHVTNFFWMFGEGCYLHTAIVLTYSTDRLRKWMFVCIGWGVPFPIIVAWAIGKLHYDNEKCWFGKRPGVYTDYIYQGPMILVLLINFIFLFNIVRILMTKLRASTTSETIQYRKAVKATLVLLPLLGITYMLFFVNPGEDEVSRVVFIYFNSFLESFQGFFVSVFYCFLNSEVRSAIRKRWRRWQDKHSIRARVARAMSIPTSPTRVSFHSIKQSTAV

[7] = Volume of distribution at steady state in rat at 1 mg/kg, iv; type: ADME, organism-based; set-up: dose 1 mg/kg, route intravenous; conditions: in vivo, read-out: Vdss
Method in brief: (§4)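 Fasted male rats received a single 1 mg/kg dose, either iv in saline with 30% HP-β-CD or po in saline with 0.5% MC (n = 4 each). Jugular blood was taken by heparinized syringe (iv: 2 min–72 h; po: 1–72 h) and spun to plasma stored at −70 °C. AUC, Cmax, Tmax, T1/2, Vss and CL were derived from plasma concentration–time courses. F = dose-normalized AUCpo/AUCiv × 100.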

[8] = Tmax in rat at 1 mg/kg, po; type: ADME, organism-based; set-up: dose 1 mg/kg, route oral; conditions: in vivo; method in brief: as §4
[9] = target: T2, Corticotropin-releasing factor receptor 1; test: Displacement of [125I]CRF from rat CRF1 receptor expressed in CHO-K1 cells after 2 hrs by gamma counter; type: cell-based; conditions: in the assay text read “in brain membranes” for “expressed in CHO-K1 cells”; method in brief: as §2
[10] = Cmax in rat at 1 mg/kg, po; conditions: in vivo
[11] = Oral bioavailability in rat at 1 mg/kg; type: ADME, organism-based; conditions: in vivo; method in brief: as §4
Rattus norvegicus [12] = test: Anxiolytic activity against swin-stress-induced anxiety-like behavior in po dosed Sprague-Dawley rat assessed as increase in time spent in open arms after 1 hr by plus-maze test; type: functional, organism-based; method in brief: as §3
[13] = Half life in rat at 1 mg/kg, po; type: ADME, organism-based; set-up: dose 1 mg/kg, route oral; conditions: in vivo; method in brief: as §4
[14] = AUC (infinity) in rat at 1 mg/kg, iv; type: ADME, organism-based; set-up: time infinity, dose 1 mg/kg, route intravenous; conditions: plasma
Method in brief: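 Fasted male rats given a single 1 mg/kg intravenous dose in saline with 30% HP-β-CD (w/v). Heparinized jugular-vein blood was drawn pre-dose and at 2, 5, 15 and 30 min and 1, 2, 3, 4, 8, 24, 48 and 72 h. Plasma was separated by centrifugation and stored at -70 °C. AUC was derived from the plasma concentration–time course.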

[15] = Total clearance in rat at 1 mg/kg, iv; type: ADME, organism-based; set-up: dose 1 mg/kg, route intravenous; conditions: in vivo; method in brief: as §4
[16] = Half life in rat at 1 mg/kg, iv; type: ADME, organism-based; set-up: dose 1 mg/kg, route intravenous; conditions: in vivo; method in brief: as §4

| Compound | IC50 [1] | IC50 [2] | further results |
| --- | --- | --- | --- |
| CCC(CC)c1cc(C)n2nc(-c3ccc(OC)cc3C)[nH]c(=O)c12 | 688 nM | 149 nM |  |
| COc1cc(C)c(-c2nn3c(C)cc(C(C)C)c3c(=O)n2C)c(C)c1 | 4.5 nM | 13.1 nM |  |
| CCC(CC)c1cc(C)n2nc(-c3cnc(OC)cc3C)n(C)c(=O)c12 | 17.2 nM | 8.6 nM |  |
| CCC(CC)c1cc(C)n2nc(-c3ccc(N(C)C)nc3C)n(C)c(=O)c12 | 5.5 nM | 7.8 nM |  |
| CCC(CC)c1nc(C)c2nc(-c3ccc(OC)cc3C)c(C)cn12 |  | 311 nM |  |
| CCC(CC)c1cc(C)n2nc(-c3ccc(OC)cc3Cl)[nH]c(=O)c12 | 4 nM | 14.3 nM |  |
| CCOc1ccc(-c2nn3c(C)cc(C(CC)CC)c3cc2C)c(CC)c1 | 6.9 nM | 13.4 nM |  |
| CCC(CC)c1cc(C)n2nc(-c3ccc(OC)cc3C)n(CCO)c(=O)c12 | 4.2 nM |  |  |
| Cc1nc(N(C)C)ccc1-c1nn2c(C)cc(C(C)C)c2c(=O)n1C |  | 131 nM |  |
| CCC(C)c1cc(C)n2nc(-c3ccc(N(C)C)nc3C)n(C)c(=O)c12 (centres undefined) | 36.5 nM | 81.2 nM |  |
| CCC(CC)c1cc(C)n2nc(-c3ccc(OC)cc3C)c(C)cc12 | 4.9 nM |  | Activity (Rattus norvegicus [3]): Active |
| CCC(CC)c1cc(C)n2nc(-c3ccc(OC)cc3C)n(C(C)C)c(=O)c12 | 5.1 nM | 19.2 nM |  |
| CCC(CC)c1cc(C)n2nc(-c3cnc(N(C)C)cc3C)c(C)cc12 | 11.5 nM | 7.4 nM |  |
| CCC(CC)c1cc(C)n2nc(-c3ccc(OC)cc3C)n(CC(C)C)c(=O)c12 | 47.2 nM | 111 nM |  |
| COc1ccc(-c2nn3c(C)cc(C(C)C)c3c(=O)n2C)c(Cl)c1 | 7.4 nM | 8.7 nM |  |
| CCC(CC)c1nc(C)n2nc(-c3ccc(OC)cc3C)c(C)cc12 | 566 nM | 122 nM |  |
| CCC(CC)c1cc(C)n2nc(-c3ccc(OC)cc3C)n(CC3CC3)c(=O)c12 | 5 nM | 3.3 nM |  |

More lines, main results first:

| IC50 [1] | IC50 [2] | Compound | further results |
| --- | --- | --- | --- |
| 1.2 nM | 9.7 nM | CCC(CC)c1cc(C)n2nc(-c3ccc(OC)cc3C)n(CC)c(=O)c12 |  |
| 2.5 nM | 18.3 nM | CCC(CC)c1cc(C)n2nc(-c3cc4c(cc3C)OCO4)c(C)cc12 |  |
| 3.3 nM | 16.6 nM | CCC(CC)c1cc(C)n2nc(-c3cc(C)c(C)cc3C)c(C)cc12 |  |
| 1.7 nM | 2.6 nM | CCC(CC)c1cc(C)n2nc(-c3ccc(OC)cc3C)n(C)c(=O)c12 |  |
| 1.2 nM | 3.8 nM | CCC(CC)c1cc(C)n2nc(-c3ccc(OC)cc3Cl)n(C)c(=O)c12 |  |
| 1.1 nM | 3.8 nM | CCC(CC)c1cc(C)n2nc(-c3ccc(OC)nc3C)n(C)c(=O)c12 |  |
| 0.7 nM | 4.6 nM | CCC(CC)c1cc(C)n2nc(-c3ccc(OC)cc3Cl)n(CC)c(=O)c12 |  |
| 3.5 nM | 4.4 nM | CCC(CC)c1cc(C)n2nc(-c3ccc(OC)cc3Cl)n(CCO)c(=O)c12 |  |
| 1.8 nM | 11.6 nM | CCC(CC)c1cc(C)n2nc(-c3ccc(C)cc3C)c(C)cc12 |  |
| 1 nM | 5.9 nM | CCC(CC)c1cc(C)n2nc(-c3ccc(OC)cc3Cl)n(C3CC3)c(=O)c12 |  |
| 2.4 nM | 5 nM | CCC(C)c1cc(C)n2nc(-c3ccc(OC)cc3C)n(C)c(=O)c12 (centres undefined) |  |
| 3.5 nM | 4.2 nM | CCC(C)c1cc(C)n2nc(-c3c(C)cc(OC)cc3C)n(C)c(=O)c12 (centres undefined) |  |
| 1.9 nM | 8.9 nM | CCc1cc(OC)c(OC)cc1-c1nn2c(C)cc(C(CC)CC)c2cc1C |  |
| 1.1 nM | 4.9 nM | CCC(C)c1cc(C)n2nc(-c3ccc(OC)cc3Cl)n(C)c(=O)c12 (centres undefined) |  |
| 0.6 nM | 2 nM | CCC(CC)c1cc(C)n2nc(-c3c(C)cc(OC)cc3C)n(C)c(=O)c12 |  |
| 3.7 nM | 5.7 nM | CCC(CC)c1cc(C)n2nc(-c3ccc(OC)cc3C)n(C3CC3)c(=O)c12 |  |
| 0.3 nM | 4.5 nM | CCC(CC)c1cc(C)n2nc(-c3ccc(OC(F)F)nc3C)n(C)c(=O)c12 |  |
| 3.2 nM |  | CCC(CC)c1cc(C)n2nc(-c3cnc(OC(F)F)cc3C)n(C)c(=O)c12 | Activity (Rattus norvegicus [4]): Active; AUC(0-inf) [5]: 70.2 ng·h/mL; EC50 [6]: 2.6 nM; Vd [7]: 2.95 L/kg; Tmax [8]: 1 h; IC50 [9]: 8.4 nM; Cmax [10]: 21.5 ng/mL; bioavailability [11]: 13.5%; Activity (Rattus norvegicus [12]): Dose-dependent effect; half-life [13]: 2.4 h; AUC(0-inf) [14]: 518 ng·h/mL; clearance [15]: 34.7 mL/min/kg; half-life [16]: 4.3 h |
